“And” between values parts separate entries of the source, which are not always exact repeats. Equal entries are not always repeated. Where two headings read alike, the source gives them in different places. Marks after values point to notes of the source that are not given here. Each block holds one compound with its values, some of them ahead of it.
Columns and labels:
[1] = format: in vivo, healthy subjects (human); conditions: for Geometric Mean Ratio (90%CI) of AUClast / Geometric Mean Ratio (90%CI) of Cmax / Geometric Mean Ratio (90%CI) of AUCinf: istradefylline + rifampin vs istradefylline alone; for AUC(0-t): AUClast
Procedure, shortened: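 Crossover in 20 healthy humans. Single oral 40 mg tablet of the test compound given after ≥8 h fast, alone (period 1) or on day 8 of rifampin 600 mg once daily (days 1–20, dosed 2 h after test compound). Venous plasma sampled predose to 312 h. Noncompartmental AUClast and AUCinf, reported as geometric means and geometric mean ratios with 90% CI.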

Safety and tolerability = format: in vivo, healthy subjects (human); conditions: for Subjects who experienced AEs: 20 subjects
A2A receptor = conditions: A2A vs A1, A2B, A3; cited from earlier work
P‐glycoprotein (P‐gp) = conditions: ref data on file; Kyowa Kirin Pharmaceutical Development, Inc.; cited from earlier work
[2] = in those who received various CYP3A4 inhibitors; 1449 healthy subjects and PD patients; cited from earlier work
[3] = coadministration of ketoconazole, healthy subjects; cited from earlier work
[4] = tested on: cytochrome P450 (CYP) isoenzymes; conditions: ref data on file; Kyowa Kirin Pharmaceutical Development, Inc.; cited from earlier work
[5] = doses of 20 and 40 mg/day; cited from earlier work
[6] = cited from earlier work
[7] = ref data on file; Kyowa Kirin Pharmaceutical Development, Inc.; cited from earlier work
[8] = ref data on file; Kyowa Kirin Pharmaceutical Development, Inc.; cited from earlier work; remark: listed apart in the source
[9] = istradefylline 40 mg + steady-state rifampin 600 mg/day, arithmetic mean (SD)
[10] = istradefylline 40 mg alone, arithmetic mean (SD)
[11] = ln-transformed, istradefylline 40 mg + rifampin 600 mg/day, geometric mean (CV%)
[12] = ln-transformed, istradefylline 40 mg alone, geometric mean (CV%)
[13] = metabolite-to-parent ratio, istradefylline 40 mg alone, arithmetic mean (SD)
[14] = during administration of the substance alone
[15] = healthy subjects, independent of dose

Exposure of metabolite in plasma as share of total drug exposure ([1]; generally): < 9%
AUCinf [1, 9]: 159 (47.6) ^b ng·h/mL
AUClast [1, 9]: 118 (44.3) ng·h/mL
t1/2 [1, 9]: 17.6 (4.95) ^b h
Tmax ([1]; istradefylline 40 mg + steady-state rifampin 600 mg/day, median (min, max)): 3.0 (1.0, 6.0) h
AUClast [1, 10]: 123 (77.6) ng·h/mL
Tmax ([1]; istradefylline 40 mg alone, median (min, max)): 3.5 (2.0, 12.0) h
Geometric Mean Ratio (90%CI) of AUClast [1]: 1.04 (0.90–1.21)
Geometric Mean Ratio (90%CI) of Cmax [1]: 1.79 (1.59–2.01)
Geometric Mean Ratio (90%CI) of AUClast ([1]; listed as istradefylline M1): 1.04
Geometric Mean Ratio (90%CI) of Cmax ([1]; listed as istradefylline M1): 1.79
All M/P ratios ([1]; istradefylline alone or with rifampin (M8: except M/P ratio for Cmax after coadministration)): < 9%
Change in AUClast during rifampin coadministration (GMR comparison) ([1]; ln-transformed data): +4%
Change in Cmax during rifampin coadministration (GMR comparison) ([1]; ln-transformed data): +79%
AUClast, geometric mean [1, 11]: 110 (41.8) ng·h/mL
Cmax, geometric mean [1, 11]: 7.0 (29.0) ng/mL
AUClast, geometric mean [1, 12]: 105 (61.4) ng·h/mL
Cmax, geometric mean [1, 12]: 3.90 (46.3) ng/mL
M/P ratio (AUClast) [1, 13]: 0.0134 (0.0078)
M/P ratio (Cmax) [1, 13]: 0.0241 (0.0045)
Cmax ([1]; plasma, single oral istradefylline 40 mg alone, arithmetic mean (SD)): 4.34 (2.49) ng/mL
SMILES: CCn1c(=O)c2c(nc(/C=C/c3ccc(O)c(OC)c3)n2C)n(CC)c1=O [M1 metabolite, 4′‐O‐monodesmethylated derivative of istradefylline]

SMILES: CO[C@H]1/C=C/O[C@@]2(C)Oc3c(C)c(O)c4c(O)c(c(/C=N/N5CCN(C)CC5)c(O)c4c3C2=O)NC(=O)/C(C)=C\C=C\[C@H](C)[C@H](O)[C@@H](C)[C@@H](O)[C@@H](C)[C@H](OC(C)=O)[C@@H]1C [rifampin, reference compound]
Subjects who experienced AEs (Safety and tolerability; [14]): 85%
Subjects with chromaturia (Safety and tolerability; subjects receiving rifampin): 70%

Decrease in istradefylline exposure based on AUC values ([1]; during coadministration of steady-state oral rifampin 600 mg/day): ~80%
Cmax ([1]; human, plasma, oral, 40 mg): 171 ng/mL
Tmax ([1]; human, plasma, oral, 40 mg): 2 h
Vd/F ([1]; human, plasma, oral, 40 mg): 515 L
half-life ([1]; human, plasma, oral, 40 mg): 94.8 h
AUC(0-t) ([1]; human, plasma, oral, 40 mg, geometric mean, ln-transformed, istradefylline 40 mg alone, geometric mean (CV%)): 9460 ng·h/mL
AUC(0-t) ([1]; human, plasma, oral, 40 mg, istradefylline 40 mg alone, arithmetic mean (SD)): 9850 ng·h/mL
Cmax ([1]; human, plasma, po, 40 mg): 181 ng/mL
CL/F [1, 9]: 20.6 (6.7) L/h
CL/F [1, 10]: 4.0 (1.5) L/h
CL/F ([1]; istradefylline 40 mg alone, arithmetic mean (SD), listed as istradefylline): 4.0 L/h and 4.00 L/h
Geometric Mean Ratio (90%CI) of AUCinf [1]: 0.19 (0.18–0.20)
Geometric Mean Ratio (90%CI) of AUClast [1]: 0.21 (0.19–0.22)
Geometric Mean Ratio (90%CI) of Cmax [1]: 0.55 (0.49–0.62)
Geometric Mean Ratio (90%CI) of AUCinf ([1]; listed as istradefylline): 0.19
Geometric Mean Ratio (90%CI) of AUClast ([1]; listed as istradefylline): 0.21
Geometric Mean Ratio (90%CI) of Cmax ([1]; listed as istradefylline): 0.55
SMILES: CCn1c(=O)c2c(nc(/C=C/c3ccc(OC)c(OC)c3)n2C)n(CC)c1=O [Istradefylline]
In vitro affinity, selectivity among adenosine receptor subtypes (A2A receptor): higher in vitro affinity toward the A2A receptor than for A1, A2B, and A3 receptors
P-gp substrate (P‐glycoprotein (P‐gp)): not a P‐gp substrate
Increase in AUC during the dosing interval at steady state (AUCss) [2]: 38%
Increase in AUCinf [3]: 2.5 fold
CYP isoenzymes partly involved in metabolism [4]: CYP1A2, 2B6, 2C8, 2C9, 2C18, and 2D6*1
Main CYP isoenzymes involved in metabolism [4]: CYP1A1, 3A4, and 3A5
OFF time in PD patients [5]: statistically significant improvement in OFF time
Dose proportionality of exposure (Cmax and AUC) ([6]; healthy subjects and PD patients): directly proportional to istradefylline dose (up to 80 mg)
Apparent clearance (CL/F) [6, 15]: 4.1 to 6.0 L/h
Apparent volume of distribution (Vz/F) [6, 15]: 448 to 557 L
Terminal elimination half-life (t1/2) [6, 15]: 67 to 95 h
Subjects who experienced AEs (Safety and tolerability; during administration of istradefylline + rifampin): 25%
Subjects who experienced AEs (Safety and tolerability; [14]): 20%
Tolerability (Safety and tolerability; given alone or in combination with rifampin): well tolerated
Treatment-related AEs (considered related to istradefylline) (Safety and tolerability; while receiving istradefylline alone, mild, transient disturbance in attention, asthenia, intermittent dizziness): single subject
Aqueous solubility [7]: poor aqueous solubility
Bound to plasma protein [8]: ~98%
